Among the data in ChEMBL document CHEMBL4330158, “Prenylated Flavonoids from the Roots and Rhizomes of Sophora tonkinensis and Their Effects on the Expression of Inflammatory Mediators and Proprotein Convertase Subtilisin/Kexin Type 9” (J Nat Prod, 2019) are IC50, Activity and inhibition values, retold here.

The IC50 is the concentration that gives 50% inhibition. A word on the inhibition: it is the drop in the measured response relative to a control, in per cent.

Series [1] concerns HepG2 (Homo sapiens). Nature of the series: Inhibition of PCSK9 protein synthesis in human HepG2 cells by immunoblot analysis. (In general: Immunoblotting shows a protein as a band on a membrane.)
Series [2] deals with HepG2 (Homo sapiens). Nature of the series: Induction of ACC phosphorylation in human HepG2 cells at 4 to 20 uM by Western blot analysis.
For series [3], the system named is HepG2 (Homo sapiens). Description: Inhibition of PCSK9 mRNA level in human HepG2 cells at 20 uM by qRT-PCR assay relative to control. In general terms: In qPCR the cycle at which signal appears reflects the starting amount.
Series [4] relates to RAW264.7. Nature of the series: Anti-inflammatory activity in mouse RAW264.7 cells assessed as inhibition of LPS-induced NO production by Griess assay. The format is functional, cell-based. In short, it runs like this: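 Murine RAW264.7 macrophages were kept in RPMI 1640 with 10% FBS and penicillin/streptomycin at 37 °C and 5% CO2. NO production was taken as the nitrite concentration in the culture medium, measured by the Griess reaction.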

For series [5], the system named is RAW264.7. Nature of the series: Cytotoxicity against mouse RAW264.7 cells assessed as reduction in cell viability at 20 uM by MTT assay. In kind it is cell-based. The conditions noted are these: raw264.7, 20 µM. In short, it runs like this: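 Viability was read by MTT assay in triplicate, with cells cultured at 37 °C in humidified 5% CO2.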
(Formazan colour is commonly taken as a measure of viable cells.)

The test system of series [6] is RAW264.7. Description: Anti-inflammatory activity in mouse RAW264.7 cells assessed as inhibition of LPS-induced CSF2 mRNA level at 2 to 10 uM after 6 hrs by qRT-PCR assay. In kind it is functional, cell-based. In short, it runs like this:
(§1)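 RAW264.7 macrophages were grown in RPMI 1640 with 10% FBS at 37 °C and 5% CO2, then stimulated with LPS for 6 h. Total RNA was extracted with Trizol, and 1 μg was reverse-transcribed with oligo-dT at 42 °C for 1 h. SYBR Green qPCR ran 40 cycles of 95 °C 10 s and 55 °C 30 s. Levels were normalized to GAPDH by 2−ΔΔCT and given as mean ± SEM.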

Series [7] concerns RAW264.7. Nature of the series: Anti-inflammatory activity in mouse RAW264.7 cells assessed as inhibition of LPS-induced IL-1beta mRNA level at 2 to 10 uM after 6 hrs by qRT-PCR assay. The format is functional, cell-based. In short, it runs like this:
as §1

The test system of series [8] is RAW264.7. Description: Anti-inflammatory activity in mouse RAW264.7 cells assessed as inhibition of LPS-induced TNF mRNA level at 2 to 10 uM after 6 hrs by qRT-PCR assay. In kind it is functional, cell-based. In short, it runs like this: as §1
The subject of series [9] is RAW264.7. Nature of the series: Anti-inflammatory activity in mouse RAW264.7 cells assessed as inhibition of LPS-induced CSF2 mRNA level at 2 to 50 uM after 6 hrs by qRT-PCR assay. In kind it is functional, cell-based. In short, it runs like this: as §1
Series [10] concerns RAW264.7. Nature of the series: Anti-inflammatory activity in mouse RAW264.7 cells assessed as inhibition of LPS-induced TNF mRNA level at 2 to 50 uM after 6 hrs by qRT-PCR assay. In kind it is functional, cell-based. In short, it runs like this: as §1
In series [11] the test system is RAW264.7. Nature of the series: Anti-inflammatory activity in mouse RAW264.7 cells assessed as inhibition of LPS-induced IL-1beta mRNA level at 2 to 50 uM after 6 hrs by qRT-PCR assay. The format is functional, cell-based. In short, it runs like this:
as §1

Calls of active or inactive are those of the source. The calls are words filed in the database; no cut-off is given here.

In turn, `CC(C)=CCc1c(O)ccc2c1OC[C@H]1c3ccc4c(c3O[C@@H]21)OC(C)(C)C=C4` [ERYBREADIN D] gave an IC50 in the series with HepG2 (Homo sapiens) [1] of 7.8 µM. Besides, the result with HepG2 (Homo sapiens) [2] was Active. Moreover, in the series on HepG2 (Homo sapiens) [3], the inhibition at 20 µM worked out at 44%.

With `COc1ccc2cc3[n+](cc2c1OC)CCc1cc2c(cc1-3)OCO2` [BERBERINE], the IC50 in the series with HepG2 (Homo sapiens) [1] worked out at 6.9 µM. Further, the inhibition at 20 µM in the series with HepG2 (Homo sapiens) [3] worked out at 67%.

Take `COc1ccc([C@@H](CO)C(=O)c2cc(CC=C(C)C)c(OC)cc2O)cc1`: the IC50 in the series on RAW264.7 [4] is 8.1 µM. Besides, the Activity result with RAW264.7 [5] was “Non-Toxic”. In addition, the inhibition entry with RAW264.7 [6] and in the series on RAW264.7 [7] was “Active” each time. In addition, in the series on RAW264.7 [8], the inhibition entry is “inactive”.

On to `COc1ccc(-c2coc3c(CC=C(C)C)c(OC)ccc3c2=O)cc1`, for which the IC50 in the series with RAW264.7 [4] is 6.2 µM. Moreover, in the series with RAW264.7 [5], the Activity entry is on record as “Non-Toxic”. Also, the inhibition result in the series on RAW264.7 [9] and in the series on RAW264.7 [10] was “Active” in each case. In addition, in the series on RAW264.7 [11], the inhibition entry was “inactive”.

Turning to `CC(C)=CCc1c(O)c(CC=C(C)C)c2c(c1O)C(=O)C[C@@H](c1ccc(O)cc1)O2` [LONCHOCARPOL A], in the series on RAW264.7 [5], the Activity result is listed as “Toxic”. This compound returned an inhibition at 20 µM with HepG2 (Homo sapiens) [3] of 67.2%.
